Source: publication PMC3312795 (European Journal of Medicinal Chemistry, 2012)

Assays:
SA11 rotavirus [1] = experiment: Rotavirus; assay type: cell-based, rotavirus SA11 (primate G3); conditions: MA104, in Primates, 24 h, read-out: ED50, rotavirus (SA11) replication, MA104 cells, TCID50 titers at 24 hr post infection, average of at least 3 independent tests
SA11 rotavirus [2] = experiment: Rotavirus; assay type: cell-based, rotavirus SA11 (primate G3); conditions: SA11, MOI of 2, 12 hr post infection
Outline: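 Confluent MA104 monolayers inoculated 1 hr, PBS-washed, then held in MEM with test compound (below 50 μM; below 20 μM for some) or 0.1% DMSO plus trypsin 1 μg/ml. At 12 hr, IFA: methanol fix (RT, 30 min), anti-VP6 mAb, FITC anti-mouse IgG. Western: lysates sonicated, 10% gel, anti-VP6 with β-actin loading control, chemiluminescent detection.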

Huh-7 cells = experiment: Lipid droplet development in Huh-7 cells; assay type: cell-based, human; conditions: various concentrations
Outline: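 Spontaneous lipid droplet formation in confluent Huh-7 cells given various concentrations of test compound or 0.1% DMSO mock for 72 hr. Medium then replaced with NBD-cholesterol (1 μg/ml) medium for a further 12 hr. Cells fixed in 4% formaldehyde for 10 min, PBS-washed, and fluorescence viewed by microscopy. Untreated 1-day-old and 4-day-old cells served as references.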

SA11 rotavirus [3] = experiment: Pre-treatment of SA11 rotavirus with compound; assay type: cell-based, rotavirus SA11 (primate G3); conditions: pre-treatment with compound at 100 M (so in the source), 37 °C for 2 hrs

SMILES | EC50 (SA11 rotavirus [1]) [µM] | anti-rotaviral effects by Western blot analysis and IFA (SA11 rotavirus [2]) | suppression of increase in lipid droplets (Huh-7 cells) | effect of pre-treatment of SA11 rotavirus on viral titer (virucidal effect) (SA11 rotavirus [3])
C=C1C(=O)O[C@H](CCCCCCCC)[C@H]1C(=O)O [C75] | 11.3 to 28.5 |  |  | 
CCCCCCCCCCCCCCCCNc1ccc(C(=O)O)cc1 [PHB, hexadecylamino-p-amino benzoic acid] | 11.3 to 28.5 |  |  | 
CCC/C=C/C/C=C/C=C/CNc1ccc(C(=O)O)cc1 [1e, 4-((2E,4E,7E)-Undeca-2,4,7-trienylamino)benzoic acid] |  | confirmed | dose-dependent | did not affect the viral titer
CCC/C=C/C/C=C/C=C/C=N/NN=O [Triacsin C] |  | confirmed | dose-dependent | did not affect the viral titer
C=C(C)[C@@H]1CC[C@]2(C(=O)O)CC[C@]3(C)[C@H](CC[C@@H]4[C@@]5(C)CC[C@H](O)C(C)(C)[C@@H]5CC[C@]43C)[C@@H]12 [Betulinic acid, betulinic acid] | 11.3 to 28.5 |  |  | 
CCC/C=C/C/C=C/C=C/C=N/N1CCCS1(=O)=O [1ba, 2-[(2E,4E,7E)-Undeca-2,4,7-trienylideneamino]-1,1-dioxo-1-isothiazolidine] |  | confirmed | dose-dependent | 
